Hit rate of the full screen: of about 330,000 compounds, about 1,100 (0.33%) were called active.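 How the source made its calls: active means mean inhibition over replicate wells above about 20% (limit read from the data); inactive means the rest.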 What follows is part of a selection rich in actives, with near analogues and random picks from the rest.
The compounds below were run against Ubiquitin carboxyl-terminal hydrolase isozyme L5 (Homo sapiens) (UniProt Q9Y5K5) (assay: proteasome-bound UCH37 DUB activity blockers – biochemical, Ub-AMC cleavage, fluorescence, primary screen (AID 588478;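 further: 0% = compound-free wells with enzyme and 100% = wells lacking proteasome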)). Details: purified proteasome/UCH37, Ub-AMC cleavage fluorescence; active compounds read high; concentration not given here.
Procedure, shortened: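 Material: human UCH37 enzyme supplied as purified proteasome complex. Measure: % inhibition of Ub-AMC cleavage fluorescence. Medium: pH 7.4 Tris-HCl (50 mM) with ovalbumin, ATP-MgCl2, DTT. Times: 30 min preincubation with enzyme, 25 min cleavage at room temperature. Detection: AMC fluorescence intensity at 355/460 nm.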

Sequence of Ubiquitin carboxyl-terminal hydrolase isozyme L5 (Homo sapiens) (Q9Y5K5 whole entry, looked up): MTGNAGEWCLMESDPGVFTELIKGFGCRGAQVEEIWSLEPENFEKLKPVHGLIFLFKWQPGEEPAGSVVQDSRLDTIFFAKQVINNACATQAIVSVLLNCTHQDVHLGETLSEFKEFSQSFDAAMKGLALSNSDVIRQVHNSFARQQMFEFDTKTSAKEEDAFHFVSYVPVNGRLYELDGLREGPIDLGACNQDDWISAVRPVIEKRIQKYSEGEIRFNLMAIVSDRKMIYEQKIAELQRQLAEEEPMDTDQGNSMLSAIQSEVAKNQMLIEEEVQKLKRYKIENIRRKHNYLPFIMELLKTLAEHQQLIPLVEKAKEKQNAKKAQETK

inhibition, inactive:
CSc1cc(C=NO)c(SC)s1 3.15%
COc1ccc(NC(=O)ON=Cc2ccccc2)cc1 2.45%
O=C(N[C@@H](Cc1ccccc1)C(=O)OCc1ccccc1)c1nc[nH]c1C(=O)NC1CCNCC1 -1.66%
COc1ccc(CNC(=O)C2(CC3CC(c4ccccc4)=NO3)CCN(C(=O)c3cccc(O)c3)CC2)cc1 (stereo unspecified) 4.4%
O=C(NN=Cc1cccnc1)c1cccc(N2CCCC2=O)c1 2.39%
C=CCc1c(C)nc(-c2ccccc2)nc1NN=C(C)c1ccc(N)cc1 5.32%
O=C1c2ccccc2NC(c2ccc(-c3cccc(Cl)c3)o2)N1O (stereo unspecified) -14.2%
COc1ccc2ccccc2c1C=NNC(=S)Nc1cc(S(=O)(=O)N2CCOCC2)ccc1N1CCOCC1 -8.36%
CC(=NNC(=O)Cc1c[nH]c2ccccc12)c1ccc2ccccc2c1 -2.68%
O=[N+]([O-])c1cc(S(=O)(=O)N2CCCC2)ccc1NN=Cc1cccnc1 3.11%
CCOc1ccc(C=NNC(=O)c2nnn(-c3nonc3N)c2COc2ccc(F)cc2)cc1 -139%
Cc1nn(-c2ccccc2)c(C)c1C=NNC(=O)c1cccs1 2.82%
O=C(NN=C/C(Br)=C/c1ccccc1)NC1CCCCC1 4.04%
O=c1c(=Cc2ccco2)sc2nc(-c3ccccc3Br)nn12 4.51%
Cc1ccc(C=NNC(=O)CNC(=O)COc2ccccc2)o1 6.97%
Cc1cc(C)n2nc(C(=O)NN=Cc3cccc(Cl)c3)nc2n1 4.88%
CCOC(=O)c1cc(C(C)=NOC(=O)c2ccc(C(C)(C)C)cc2)on1 4.76%
Oc1ccc(C=NNc2cccc3cccnc23)c(O)c1 1.33%
CC(=O)Oc1ccc2c(c1)C(=O)c1ccccc1C2=O 6.5%
CCCCCCC(=O)NN=CCc1ccccc1 0.89%
Cc1ccc(N2C(=O)CC(Sc3ncn[nH]3)C2=O)cc1 (stereo unspecified) 5.88%
O=C(Cc1cccs1)NN=Cc1ccc(O)cc1 1.44%
N#C/C(=C\c1ccc(N2CCOCC2)o1)C(=O)N1CCOCC1 15.4%
CC(=O)n1cc(C=NNC(=O)c2ccc(Cl)cc2)c2ccccc21 2.16%
Cc1cc(Nc2ccc(C(=O)N3CCCCC3)cc2)c2cccc(C)c2n1 7.53%
O=C(NN=Cc1ccc(-c2ccccc2[N+](=O)[O-])o1)C1COc2cc3ccccc3cc2O1 (stereo unspecified) 7.82%
CC(CC(C)(C)c1ccccc1)=NNS(=O)(=O)c1ccccc1 3.32%
CC(CC(=O)Nc1ccc(Cl)cc1Cl)=NNC(=O)c1ccncc1 0.597%
O=C(CN(Cc1ccccc1)S(=O)(=O)c1ccc2c(c1)OCCO2)NN=Cc1cccc(Br)c1 0.583%
N#C/C(=C\c1ccc(O)c(O)c1)C(=O)NCc1ccccc1 4.82%
Cc1[nH]c2ccccc2c1C=NNC(=O)CCC(=O)NCc1ccccc1 2.82%
O=C(NN=Cc1sc(N2CCCCC2)nc1-c1cccs1)C1CC1 -4.87%
Cc1cccc(-c2cc(C(=O)NN=Cc3cccnc3)c3ccccc3n2)c1 1.54%
C/C(C=NNC(=O)c1ccc2nc[nH]c2c1)=C/c1ccccc1 5.71%
COC(=O)c1nn(-c2ccccc2)c(Sc2ccc(Cl)cc2)c1C=NO -1.82%
COc1ccc(/C(O)=C2/C(=O)C(=O)N(CCCN(C)C)C2c2ccccc2)cc1OC (stereo unspecified) 8.49%
CC(C)[C@H](NC(=O)OCc1ccccc1)C(=O)OCc1ccccc1 0.329%
CC(=NNC(=S)NC(C)C)c1ccc(Cl)s1 8.08%
C#CCOCCOCCOCCNc1nc(N2CCN(C(=O)[C@H](C(C)C)n3cc(CCO)nn3)CC2)nc(N2CCN(C(=O)[C@H](C(C)C)n3cc(CCO)nn3)CC2)n1 0.233%
COc1cccc(C=NNc2cc(-n3nc(C)cc3-c3ccccc3)ncn2)c1O 3.24%
CC(C)(C)n1c(=O)[nH]c2c(c1=O)CCC2 -4.38%
CC(C)COc1ccc(C(=O)OCC(=O)NCCC2=CCCCC2)cc1 1.87%
C#CCOCCOCCOCCNc1nc(N2CCN(C(=O)[C@H](CCCN=C(N)N)n3cc(C(N)[C@@H](C)CC)nn3)CC2)nc(N2CCN(C(=O)[C@H](CO)n3cc([C@@H](N)C(C)C)nn3)CC2)n1 (stereo partly specified) 3.95%
CC(=O)NC1CCCN(O)C(=O)C=C(C)CCOC(=O)C(NC(C)=O)CCCN(O)C(=O)C=C(C)CCOC(=O)C(NC(C)=O)CCCN(O)C(=O)C=C(C)CCOC1=O (stereo unspecified) -0.932%
Cn1c(=O)n(C)c2cc(C=Nn3cnnc3)ccc21 -35.7%
CCC(=NNC(=O)Nc1nonc1N)c1ccc(OC)c(OC)c1 2.18%
CC(CC(=O)NCCc1ccccc1)=NNC(=O)COc1ccc(Br)cc1 3.08%
C(=Nn1cnnc1)c1ccc(OCc2cccc3ccccc23)cc1 2.25%
CC(=O)NC(=S)Nc1ccc(NC(=S)NC(=O)c2ccc([N+](=O)[O-])cc2)cc1 5.88%

inhibition, active:
Cn1ccc(=Nc2ccc(NC(=O)c3ccc(N=c4ccn(C)c5ccc([N+](=O)[O-])cc45)cc3)cc2)cc1 27.5%
O=C(CC1OC(=O)c2ccccc21)NC1CCCCC1 (stereo unspecified) 26%
O=c1[nH]n2c(=O)c3c([nH]c2c1N=Nc1ccccc1)CCC3 22.1%
COc1ccc(Cn2nnc3c(=O)[nH]c(C4CCN(C(=O)c5ccccc5Cl)CC4)nc32)cc1 35.6%
C#CCOCCOCCOCCNc1nc(N2CCN(C(=O)[C@H](C(C)C)n3cc(CCO)nn3)CC2)nc(N2CCN(C(=O)[C@H]([C@@H](C)CC)n3cc(CCCN=C(N)N)nn3)CC2)n1 34.8%
CC(C)CC[n+]1ccn(C2=C([O-])c3ccccc3C(=O)/C2=N\S(=O)(=O)c2ccccc2)c1 32.4%
O=C(/C=C/c1ccccc1)c1ccoc1 35.8%
CCOC(=O)N1CCN(C(=O)CNC(=O)Cc2ccc(Cl)cc2)CC1 33.3%
Cc1cc(C)c[n+](-c2[nH]c(=O)sc2C=NNC([S-])=Nc2ccccc2)c1 23%
O=C1Nc2ccc([N+](=O)[O-])cc2C1=Nc1cccc(CO)c1 55.8%
CC(=O)N1C(=O)/C(=C2\SC(=S)N(NC(=O)c3ccc(O)cc3)C2=O)c2ccccc21 40.9%
O=C(c1ccccc1)N1CCC(CC2CC(c3ccc(Cl)cc3)=NO2)(C(=O)NCC2CCCCC2)CC1 (stereo unspecified) 22.5%

Reference: PubChem BioAssay AID588478 (ICCB-Longwood Screening Facility, Harvard Medical School, 2011)
